Laboratory results reported in ChEMBL document CHEMBL1828500, “Synthesis and biological evaluation of dihydroindeno and indeno [1,2-e] [1,2,4]triazolo [3,4-b] [1,3,4]thiadiazines as antimicrobial agents” (2011).
Values after ≈ are worked out from the molar mass of the structure shown. Active and inactive are the calls of the source. No cut-off for these calls is given here.

How the values were obtained:
Format in all cases: functional
[1] = test system: Bacillus subtilis; test: Antibacterial activity against Bacillus subtilis MTCC 121 at 2 mg/ml after 24 hrs by agar well diffusion method; conditions: MTCC 121, 24 h, read-out: DIZ
How it was run: (§1)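 Cultures adjusted to 0.5 McFarland and left 15 min on agar for adsorption. 8 mm wells bored and loaded with compound at 2.0 mg/mL in DMSO. Incubated 37 °C for 24 h. Growth-inhibition zone diameter (mm) read with a zone scale and reported as the average. DMSO served as negative control and ciprofloxacin as positive control.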

[2] = test system: Staphylococcus aureus; test: Antibacterial activity against Staphylococcus aureus MTCC 96 at 2 mg/ml after 24 hrs by agar well diffusion method; conditions: MTCC 96, 24 h, read-out: DIZ; how it was run: as §1
[3] = test system: Pseudomonas aeruginosa; test: Antibacterial activity against Pseudomonas aeruginosa MTCC 741 after 24 hrs by agar well diffusion method; conditions: MTCC 741, 24 h
How it was run: (§2)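 MIC by modified agar well diffusion. Two-fold serial dilutions (DMSO stock diluted in sterile distilled water), range 256 to 0.5, placed in wells in triplicate. Agar was pre-seeded with 100 standardized inoculum at 10⁶ cfu/mL. Incubated aerobically at 37 °C for 24 h. MIC taken as lowest concentration giving a clear zone, i.e. complete growth inhibition.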

[4] = test system: Bacillus subtilis; test: Antibacterial activity against Bacillus subtilis MTCC 121 after 24 hrs by agar well diffusion method; conditions: MTCC 121, 24 h; how it was run: as §2
[5] = test system: Pseudomonas aeruginosa; test: Antibacterial activity against Pseudomonas aeruginosa MTCC 741 at 2 mg/ml after 24 hrs by agar well diffusion method; conditions: for zone of inhibition at 2000 µg/mL: MTCC 741, 24 h, read-out: DIZ; how it was run: as §1
[6] = test system: Penicillium sp.; test: Antifungal activity against Penicillium sp. assessed as inhibition of mycelial growth at 4 mg/ml after 7 days; conditions: 168 h, read-out: GI
How it was run: (§3)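 Poisoned food method. Molds grown on Sabouraud dextrose agar at 25 °C for 7 days to provide inocula. Molten SDA (45 °C) dosed with compound at 4.0 mg/mL in DMSO, then solidified. 8 mm fungal plugs from colony margins placed centrally. Incubated 25 °C for 7 days, in triplicate. % mycelial growth inhibition calculated from colony diameters versus DMSO control. Fluconazole served as positive control.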

[7] = test system: Aspergillus flavus; test: Antifungal activity against Aspergillus flavus assessed as inhibition of mycelial growth at 4 mg/ml after 7 days; conditions: 168 h, read-out: GI; how it was run: as §3
[8] = test system: Escherichia coli; test: Antibacterial activity against Escherichia coli MTCC 1652 at 2 mg/ml after 24 hrs by agar well diffusion method; conditions: for zone of inhibition at 2000 µg/mL: MTCC 1652, 24 h, read-out: DIZ; how it was run: as §1
[9] = test system: Escherichia coli; test: Antibacterial activity against Escherichia coli MTCC 1652 after 24 hrs by agar well diffusion method; conditions: MTCC 1652, 24 h; how it was run: as §2
[10] = test system: Aspergillus niger; test: Antifungal activity against Aspergillus niger assessed as inhibition of mycelial growth at 4 mg/ml after 7 days; conditions: 168 h, read-out: GI; how it was run: as §3
[11] = test system: Staphylococcus aureus; test: Antibacterial activity against Staphylococcus aureus MTCC 96 after 24 hrs by agar well diffusion method; conditions: MTCC 96, 24 h; how it was run: as §2

Compound | zone of inhibition at 2000 µg/mL [1] [mm] | zone of inhibition at 2000 µg/mL [2] [mm] | MIC [3] [µg/mL] | MIC [4] [µg/mL] | zone of inhibition at 2000 µg/mL [5] [mm] | inhibition of growth at 4000 µg/mL [6] [%] | inhibition of growth at 4000 µg/mL [7] [%] | zone of inhibition at 2000 µg/mL [8] [mm] | MIC [9] [µg/mL] | inhibition of growth at 4000 µg/mL [10] [%] | MIC [11] [µg/mL] | diameter of the inhibition zone (DIZ) [5] | diameter of the inhibition zone (DIZ) [8]
Cc1cccc2c1CC1Sc3nnc(-c4ccccc4)n3N=C21 (configuration not stated) | 21.6 | 22.3 | 128 (≈ 402 µM) | 32 (≈ 101 µM) | 15.6 | 60 | 58.8 | 17.3 | 128 (≈ 402 µM) | 55.5 | 32 (≈ 101 µM) |  | 
Cc1cccc2c1CC1Sc3nnc(C(C)C)n3N=C21 (configuration not stated) | 27 | 28.6 | 32 (≈ 113 µM) | 8 (≈ 28.1 µM) | 20.3 | 65.5 | 61.1 | 21.6 | 32 (≈ 113 µM) | 63.3 | 4 (≈ 14.1 µM) |  | 
CCCc1nnc2n1N=C1c3cccc(C)c3CC1S2 (configuration not stated) | 21.6 | 25.3 | 64 (≈ 225 µM) | 32 (≈ 113 µM) | 17.6 | 61.1 | 55.5 | 19.3 | 64 (≈ 225 µM) | 58.8 | 16 (≈ 56.3 µM) |  | 
CCCc1nnc2n1N=C1c3ccccc3CC1S2 (configuration not stated) | 25 | 27.3 | 64 (≈ 237 µM) | 16 (≈ 59.2 µM) | 18.6 | 53.3 | 52.5 | 19.3 | 64 (≈ 237 µM) | 55.5 | 8 (≈ 29.6 µM) |  | 
CCc1nnc2n1N=C1c3ccccc3CC1S2 (configuration not stated) | 21.6 | 25.3 | 128 (≈ 499 µM) | 32 (≈ 125 µM) | 16 | 57.7 | 55.5 | 18.3 | 64 (≈ 250 µM) | 58.8 | 16 (≈ 62.4 µM) |  | 
Cc1nnc2sc3cc4ccccc4c-3nn12 | 15.3 | 14.6 |  | 256 (≈ 1070 µM) |  | 52.5 | 48.8 |  |  | 50 | 256 (≈ 1070 µM) | inactive | inactive
Cc1cccc2c1CC1Sc3nnc(C)n3N=C21 (configuration not stated) | 31.3 | 27.6 | 64 (≈ 250 µM) | 2 (≈ 7.8 µM) | 18.6 | 67.7 | 68.8 | 20.6 | 64 (≈ 250 µM) | 67.7 | 8 (≈ 31.2 µM) |  | 
OC(Cn1cncn1)(Cn1cncn1)c1ccc(F)cc1F [FLUCONAZOLE] |  |  |  |  |  | 83.3 | 77.7 |  |  | 81.1 |  |  | 
CC(C)c1nnc2sc3cc4ccccc4c-3nn12 | 17.3 | 15.6 |  | 128 (≈ 477 µM) |  | 44.4 | 50 |  |  | 48.8 | 128 (≈ 477 µM) | inactive | inactive
c1ccc2c(c1)CC1Sc3nncn3N=C21 (configuration not stated) | 17.6 | 15.3 |  | 128 (≈ 561 µM) |  | 51.1 | 52.5 |  |  | 51.1 | 128 (≈ 561 µM) | inactive | inactive
Cc1nnc2n1N=C1c3ccccc3CC1S2 (configuration not stated) | 16.3 | 14.6 |  | 128 (≈ 528 µM) |  | 55.5 | 51.1 |  |  | 53.3 | 256 (≈ 1060 µM) | inactive | inactive
c1ccc2c3nn4cnnc4sc-3cc2c1 | 16 | 14.3 |  | 128 (≈ 566 µM) |  | 51.1 | 50 |  |  | 53.3 | 256 (≈ 1130 µM) | inactive | inactive
Cc1cccc2c3nn4cnnc4sc-3cc12 | 28.6 | 25.3 | 128 (≈ 533 µM) | 4 (≈ 16.6 µM) | 18.3 | 66.6 | 68.8 | 20.6 | 64 (≈ 266 µM) | 71.1 | 16 (≈ 66.6 µM) |  | 
CCc1nnc2sc3cc4c(C)cccc4c-3nn12 | 23 | 21.6 | 64 (≈ 238 µM) | 32 (≈ 119 µM) | 17.3 | 63.3 | 62.5 | 19.3 | 64 (≈ 238 µM) | 65.5 | 32 (≈ 119 µM) |  | 
CCCc1nnc2sc3cc4ccccc4c-3nn12 | 24.3 | 25.6 | 128 (≈ 477 µM) | 16 (≈ 59.6 µM) | 16.3 | 47.7 | 48.8 | 18.6 | 64 (≈ 238 µM) | 51.1 | 16 (≈ 59.6 µM) |  | 
Cc1cccc2c3nn4c(C)nnc4sc-3cc12 | 18.6 | 20.3 | 128 (≈ 503 µM) | 64 (≈ 252 µM) | 15.6 | 51.1 | 50 | 18.6 | 64 (≈ 252 µM) | 53.3 | 64 (≈ 252 µM) |  | 
CC(C)c1nnc2n1N=C1c3ccccc3CC1S2 (configuration not stated) | 24.6 | 28.6 | 32 (≈ 118 µM) | 16 (≈ 59.2 µM) | 19.3 | 51.1 | 51.1 | 20.6 | 64 (≈ 237 µM) | 53.3 | 4 (≈ 14.8 µM) |  | 
CCCc1nnc2sc3cc4c(C)cccc4c-3nn12 | 18.6 | 16.3 | 256 (≈ 907 µM) | 64 (≈ 227 µM) | 14.3 | 65.5 | 65.5 | 15.6 | 128 (≈ 453 µM) | 68.8 | 128 (≈ 453 µM) |  | 
c1ccc(-c2nnc3sc4cc5ccccc5c-4nn23)cc1 | 15 | 14.6 |  | 256 (≈ 847 µM) |  | 51.1 | 48.8 |  |  | 45.5 | 256 (≈ 847 µM) | inactive | inactive
Cc1cccc2c1CC1Sc3nncn3N=C21 (configuration not stated) | 30.6 | 26.3 | 32 (≈ 132 µM) | 2 (≈ 8.25 µM) | 20.3 | 62.5 | 65.5 | 22.3 | 32 (≈ 132 µM) | 63.3 | 8 (≈ 33 µM) |  | 
O=C(O)c1cn(C2CC2)c2cc(N3CCNCC3)c(F)cc2c1=O [CIPROFLOXACIN] | 24 | 26.6 | 5 (≈ 15.1 µM) | 5 (≈ 15.1 µM) | 22 |  |  |  | 5 (≈ 15.1 µM) |  | 5 (≈ 15.1 µM) |  | 
CCc1nnc2sc3cc4ccccc4c-3nn12 | 17.6 | 16.3 |  | 128 (≈ 503 µM) |  | 50 | 45.5 |  |  | 48.8 | 128 (≈ 503 µM) | inactive | inactive
c1ccc(-c2nnc3n2N=C2c4ccccc4CC2S3)cc1 (configuration not stated) | 16.3 | 20.6 | 256 (≈ 841 µM) | 128 (≈ 421 µM) | 14.6 | 50 | 48.8 | 18.3 | 64 (≈ 210 µM) | 51.1 | 64 (≈ 210 µM) |  | 
